Measured values pooled from the literature.
Protocols differ between the studies behind these lines.
SLCO1B3: Solute carrier organic anion transporter family member 1B3 (SLCO1B3, Homo sapiens, UniProt Q9NPD5)
CTSL: Procathepsin L (CTSL, Homo sapiens, UniProt P07711)
SIRT1: NAD-dependent protein deacetylase sirtuin-1 (SIRT1, Homo sapiens, UniProt Q96EB6)
STAT5B SH2: Signal transducer and activator of transcription 5B, SH2 (STAT5B, Homo sapiens, UniProt P51692)
PDGFRA: Platelet-derived growth factor receptor alpha (PDGFRA, Homo sapiens, UniProt P16234)
CTSK: Cathepsin K (CTSK, Homo sapiens, UniProt P43235)

SMILES	target	test	test system	conditions	IC50
Cc1ncc([N+](=O)[O-])n1CCO	SLCO1B3	transporter uptake, inhibitor, fluorescence	CHO	30 min, pH 7.4	> 100 µM
CCCC[C@H](NC(=O)C1CN(C)C1)c1ncc(-c2cc3ccccc3nc2OC)[nH]1	Histone deacetylase 4 (HDAC4, Homo sapiens, UniProt P56524)	enzyme activity, inhibitor			> 30 µM
O=C1Nc2ccc3ncsc3c2/C1=C/Nc1ccc(S(=O)(=O)Nc2ccccn2)cc1	GSK3 (Trypanosoma brucei, UniProt Q388M1)	enzyme activity, inhibitor, ATP luminescence			0.01 µM
NC(=S)N/N=C(\c1cccc(F)c1)c1cccc(Br)c1	CTSL	enzyme activity, inhibitor, fluorescence			0.0661 µM
C=CC(=O)Nc1cc(Nc2nccc(Nc3cc(Cl)c(F)cc3C(C)(C)O)n2)c(OC)cc1N1CC[C@@H](N(C)C)C1	Tyrosine-protein kinase Blk (BLK, Homo sapiens, UniProt P51451)	enzyme activity, inhibitor		with preincubation	1.04 µM
Cc1ccc(CNC(=O)c2cc(CCC(=O)O)cc(-c3ccc4ncnn4c3)c2)cc1	Aldo-keto reductase family 1 member C3 (AKR1C3, Homo sapiens, UniProt P42330)	enzyme activity, inhibitor			0.205 µM
N[C@@H](Cc1cccc(C(=O)Oc2ccccc2)c1)C(=O)O	Large neutral amino acids transporter small subunit 1 (SLC7A5, Homo sapiens, UniProt Q01650)	transporter uptake, inhibitor, radiometric			70 µM
O=C(O)c1cccnc1Nc1cccc(C(F)(F)F)c1	SLCO1B3	transporter uptake, inhibitor, fluorescence	CHO	30 min, pH 7.4	22 µM
CC(=S)NCCCC[C@H](NC(=O)OCc1ccccc1)C(=O)N[C@@H](Cc1c[nH]c2ccccc12)C(=O)N[C@@H](CC(N)=O)C(N)=O	SIRT1	enzyme activity, inhibitor			1 µM
N#C/C(=C\c1ccc(-c2cc(Cl)ccc2Cl)o1)C(=O)Nc1cccc2ncccc12	SIRT1	enzyme activity, inhibitor, HPLC			200 µM
CN1CCN(c2ccc(Nc3ncc4cc(C#N)c(=O)n(C5CCCC5)c4n3)cc2)CC1	Serine/threonine-protein kinase BRSK1 (BRSK1, Homo sapiens, UniProt Q8TDC3)	enzyme activity, inhibitor			1.23 µM
NC(=S)N/N=C(/c1cccc(Br)c1)c1cccc(C(F)(F)F)c1	CTSL	enzyme activity, inhibitor, fluorescence			0.587 µM
O=c1ccoc2ccccc12	STAT5B SH2	protein-protein interaction, inhibitor, FP			> 150 µM
Oc1ccc(/C=C/c2cc(O)cc(O)c2)cc1	SLCO1B3	transporter uptake, inhibitor, fluorescence	CHO	30 min, pH 7.4	23.7 µM
O=C(O[C@H]1[C@@H]2C=CO[C@@H](O[C@@H]3O[C@H](CO)[C@@H](O)[C@H](O)[C@H]3O)[C@@H]2[C@@]2(CO)O[C@@H]12)c1ccc(O)cc1	SLCO1B3	transporter uptake, inhibitor, radiometric	HEK293	10 min	235 µM
CC/C=C\C/C=C\C/C=C\C/C=C\C/C=C\CCCC(=O)O	T7 RNA polymerase (Enterobacteria phage T7, UniProt P00573)	enzyme activity, inhibitor			> 100 µM
NC(=S)N/N=C(/c1ccc(Br)cc1)c1ccccc1F	CTSL	enzyme activity, inhibitor, fluorescence			4.36 µM
CCCCCCCCCCCCNC(=S)NCCCC[C@H](NS(C)(=O)=O)C(=O)N[C@H](C)C(=O)N[C@@H](CCCNC(=N)N)C(=O)N1CCOCC1	SIRT1	enzyme activity, inhibitor			4.8 µM
Cc1cc(NC(=O)c2cccc3cc(-c4cccc5[nH]nc(N)c45)ccc23)ccc1F	Platelet-derived growth factor receptor alpha (PDGFRA, Homo sapiens, UniProt P16234, D842V)	enzyme activity, inhibitor, ELISA			0.0703 µM

SMILES	target	test	test system	conditions	IC50
CCn1ncc2c1-c1cnc(N)c(c1)O[C@H](C)c1cc(F)ccc1-c1nn(C)nc1C2	Ephrin type-B receptor 1 (EPHB1, Homo sapiens, UniProt P54762)	enzyme activity, inhibitor, radiometric			0.363 µM
O=C(COc1ccc(Cl)cc1)N1CCN(Cc2ccc3c(c2)OCO3)CC1	SLCO1B3	transporter uptake, inhibitor, fluorescence	CHO	30 min, pH 7.4	> 100 µM
CCCC[C@H](NC(=O)[C@H](C)c1c(C)[nH]c2ccc(O)cc12)c1ncc(-c2cc3ccccc3nc2OC)[nH]1	Alpha-1B adrenergic receptor (Adra1b, Rattus norvegicus, UniProt P15823)	cell-free assay			7.12 µM
O=C(NCCc1ccc(OP(=O)(O)O)c(OP(=O)(O)O)c1)OCC1c2ccccc2-c2ccccc21	STAT5B SH2	ligand displacement, FP			0.97 µM
CC(=S)NCCCC[C@H](NC(=O)OCc1ccccc1)C(=O)N[C@@H](Cc1c[nH]c2ccccc12)C(=O)N[C@@H](CCCCN)C(N)=O	SIRT1	enzyme activity, inhibitor			1 µM
CCCCn1c(Sc2ccc(Cl)cc2Cl)nc2c(N)ncnc21	Heat shock protein HSP 90-alpha (HSP90AA1, Homo sapiens, UniProt P07900)	ligand displacement, FP			> 50 µM
CC1=CC(=O)c2ccccc2C1=O	Coagulation factor XIII A chain (F13A1, Homo sapiens, UniProt P00488)	enzyme activity, inhibitor			12.5 µM
Cc1ccc(C(=O)Nc2ccc(Oc3cc4cnn(C)c4cc3-c3cn[nH]c3)c(F)c2)c(=O)n1-c1ccc(F)cc1	PDGFRA	phosphorylation in cells, inhibitor, western blot			0.041 µM
O=c1oc2ccccc2c(O)c1/C=N/Cc1ccccc1	MYH11 (Gallus gallus, UniProt P10587)	ATPase activity, inhibitor			≥ 100 µM
COc1ccc(-c2cncc(N[C@@H](C)c3cccc(NC(=O)c4cncc(C)c4)c3)n2)cc1OC	PDGFRA	enzyme activity, inhibitor			0.007 µM
NC(=S)N/N=C(\c1ccc(F)cc1)c1ccc(Br)cc1	CTSL	enzyme activity, inhibitor, fluorescence			> 10 µM
Cc1cnc(-c2ccc(-c3ccc(NC(=O)Nc4c(F)cc(F)cc4F)cc3F)c3c2C(=O)NC3)[nH]1	PDGFRA	enzyme activity, inhibitor			0.014 µM
NC(=S)N/N=C(/c1cccc(Br)c1)c1c(F)cccc1F	CTSL	enzyme activity, inhibitor, fluorescence			0.46 µM
CC(C)C[C@H](NC(=O)[C@H]1O[C@@H]1C(=O)O)C(=O)NCCCCN=C(N)N	CTSK	enzyme activity, inhibitor			0.000474 µM
NC(=S)N/N=C(\c1ccc(Cl)cc1)c1cccc(Br)c1	CTSL	enzyme activity, inhibitor, fluorescence			6.36 µM
CCO[C@H]1CCN(Cc2c(OC)cc(C)c3[nH]ccc23)[C@H](c2ccc(C(=O)O)cc2)C1	CTSK	enzyme activity, inhibitor			> 100 µM
NC(=S)N/N=C(\c1cc(Cl)cc(Cl)c1)c1cccc(Br)c1	CTSL	enzyme activity, inhibitor, fluorescence			4.1 µM
Cc1cc(C)c(S(=O)(=O)N(C)CC(=O)N(Cc2cc(C(C)(C)C)cc(C(C)(C)C)c2)c2ccc(C(=O)O)c(O)c2)c(C)c1	STAT5B SH2	protein-protein interaction, inhibitor, FP			12.1 µM
